A selection: hits, their analogues and other compounds. The true share with any hit is near 2.4%.
S100A4 MyoIIA: inhibitors of S100A4-myosin IIA peptide binding, primary screen, biochemical, fluorescence polarization, TAMRA-MyoIIA peptide; Protein S100-A4 (Homo sapiens), P26447; inhibition, % at 10.7 µM; 0.14% of 360,000 active; AID 652163, 2013;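 active means mean inhibition of at least 70% across replicates, with every replicate also reaching that level; inconclusive means mean inhibition reaches 70% but some replicates fall short; inactive means mean inhibition below 70%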
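System – human S100A4 monomer protein, biochemical binding assay · Buffer or medium – Calcium-containing HEPES buffer, pH 7.2 · Timing – 5 min between mix addition and reading · Also added – TAMRA-labelled myosin IIA heavy-chain peptide probe, 5 nM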
PGC1a acetyl inh: inhibitors of PGC1a acetylation signal, primary screen, cell-based, U2OS, AlphaScreen, inhibitor mode; inhibition, % at 15.6 µM; AlphaScreen anti-acetyl-lysine; with virally co-expressed GCN5 acetyltransferase; 0.17% of 350,000 active;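 active means every replicate shows inhibition of at least 40%; inconclusive means mean inhibition at least 40% but some replicate below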
rRNA inh HTS: reduced GFP signal of wild-type E. coli, primary screen, bacterial rRNA inhibitor project, GFP/RFP fluorescence, OD600, single point; E. coli WT GFP vs humanized-ribosome RFP mutants, 24 h; stronger effect = lower value; DMSO median 0, no signal -100; GFP signal change (wild-type ribosome), % (concentration not given with the values); 1.6% of 350,000 active; AID 720706, 2013;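 active means significant combined selectivity score with lowered wild-type GFP, culture density cut under 30%, mutant RFP and density less affected; inactive means any of these conditions unmet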
ARNT TACC3 PPI: disruptors of ARNT/TACC3 protein interaction, primary screen, biochemical, AlphaScreen, single concentration; inhibition, % at 9.99 µM; AID 623870, 2012; 0.66% of 390,000 active; AlphaScreen His-ARNT PAS-B/GST-TACC3 binding, luminescence; TACC3 fragment carries E629A point mutation;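 active means mean inhibition of replicates at least 50% and at least half of replicates each reaching 50%; inconclusive means half or more replicates reach 50% but mean below 50%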
ERAP1 HTS inh: human ERAP1 aminopeptidase inhibitors, primary screen, biochemical, single point, plate reader. recombinant ERAP1, Leu-AMC fluorescence, 60 min. inhibition, % at 10.7 µM. 0.15% of 340,000 active;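 active means mean replicate inhibition of at least 30%, or all replicates individually reaching that 30% level; inactive means mean below 30% and not every replicate reaching it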
Target sequence (Q9NZ08 whole entry, looked up): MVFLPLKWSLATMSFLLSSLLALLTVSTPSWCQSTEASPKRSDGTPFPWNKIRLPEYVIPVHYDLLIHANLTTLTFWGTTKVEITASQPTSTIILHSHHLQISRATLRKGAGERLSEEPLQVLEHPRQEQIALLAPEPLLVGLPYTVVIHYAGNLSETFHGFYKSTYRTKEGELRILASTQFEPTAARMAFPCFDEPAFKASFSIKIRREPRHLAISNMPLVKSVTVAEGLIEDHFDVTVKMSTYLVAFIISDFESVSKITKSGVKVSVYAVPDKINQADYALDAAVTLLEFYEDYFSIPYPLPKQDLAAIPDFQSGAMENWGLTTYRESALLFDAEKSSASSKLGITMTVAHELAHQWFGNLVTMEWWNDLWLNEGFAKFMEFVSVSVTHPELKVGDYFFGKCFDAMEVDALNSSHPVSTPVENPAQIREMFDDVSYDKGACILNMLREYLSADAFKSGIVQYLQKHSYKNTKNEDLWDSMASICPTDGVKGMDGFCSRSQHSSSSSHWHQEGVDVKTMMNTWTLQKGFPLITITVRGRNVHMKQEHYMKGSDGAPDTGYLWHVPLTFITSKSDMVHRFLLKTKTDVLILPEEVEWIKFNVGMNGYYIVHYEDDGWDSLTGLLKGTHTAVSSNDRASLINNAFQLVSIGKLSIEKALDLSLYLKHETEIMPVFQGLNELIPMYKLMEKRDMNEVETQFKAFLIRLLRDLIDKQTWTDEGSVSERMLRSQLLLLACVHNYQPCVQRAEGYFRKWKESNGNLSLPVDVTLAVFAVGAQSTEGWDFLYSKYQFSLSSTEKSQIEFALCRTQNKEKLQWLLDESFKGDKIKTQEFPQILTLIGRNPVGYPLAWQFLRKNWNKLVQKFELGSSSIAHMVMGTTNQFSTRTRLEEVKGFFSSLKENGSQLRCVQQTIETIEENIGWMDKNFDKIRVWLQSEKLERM
CASP6 VEID inh: human caspase-6 inhibitors, primary screen, biochemical, VEID-R110 fluorescence, single point, set 2 | P55212 | purified caspase-6, Z-VEID-R110 cleavage fluorescence | inhibition, % at 12.5 µM | 0.53% of 350,000 active | AID 686996, 2013;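 active means mean inhibition across replicates at least about 35%, with every replicate also reaching that limit, limit read from the data; inconclusive means only one of the two criteria met; inactive means neither criterion met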
AID977621: growth inhibition of wild-type GFP E. coli, dose response, H69 mutant RFP, cherry-pick; shares compounds with rRNA inh HTS; E. coli wild-type GFP strain growth, fluorescence, 24 h; activity change, negative = inhibition at 50 µM; 1,900 tested, under 10 active;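 active means Wild-type ribosome reporter drop at least double the humanized mutant ribosome reporter drop, growth loss under a set limit; inconclusive means no clear call, values can overlap the other calls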;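 further: wild-type GFP and H69 mutant RFP strains grown together 50/50 in each well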
AID977628: E. coli growth inhibition, wild-type GFP versus h24 humanized RFP strain, dose response, h24 mutant RFP vs wild-type GFP, cherry-pick. shares compounds with rRNA inh HTS. E. coli WT GFP strain growth, fluorescence, 24 h. activity change, negative = inhibition at 50 µM. 1,900 tested, under 10 active. AID 977628, 2014;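 active means compound lowering the normal-ribosome reporter at least twice as much as the humanized-ribosome reporter, growth loss under a set limit; inconclusive means no clear call, values can overlap the other calls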;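 further: wild-type GFP and h24 humanized RFP strains co-cultured 1 to 1 per well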
Numbers stand for hits; 0 = inactive; ? = inconclusive; - = no result given.

SMILES | S100A4 MyoIIA | PGC1a acetyl inh | rRNA inh HTS | ARNT TACC3 PPI | ERAP1 HTS inh | CASP6 VEID inh | AID977621 | AID977628
CN(C)C(=O)CN1C(=O)c2cccc3cccc1c23 | 0 | 0 | 0 | 0 | 0 | 0 | - | -
O=C(NCC1CC1)[C@@H]1[C@@H](CO)[C@@H]2Cn3c(cccc3=O)[C@H]1N2C(=O)c1cccnc1 | 0 | - | 0 | 0 | 0 | 0 | - | -
c1ccc(Sc2ncnc3ccccc23)cc1 | 0 | 0 | -18 | 0 | 0 | 0 | - | ?
COc1cc(OC)cc(C(=O)Nc2ccc(C(=O)Nc3ccccc3OC)cc2)c1 | 0 | 0 | -21.6 | 0 | 0 | 0 | 0 | ?
CC(C)(C)c1nnc(N/N=C/c2ccccc2)n(N)c1=O | - | 0 | - | 0 | - | - | - | -
CN(C)S(=O)(=O)c1cccc(NC(=O)c2ccc3c(c2)S(=O)(=O)N=C2CCCCCN23)c1 | 0 | 0 | -19.8 | 0 | 0 | 0 | 0 | 0
C[C@H](CO)N1C[C@H](C)[C@@H](CN(C)C(=O)Nc2ccc3c(c2)OCO3)Oc2ccc(NC(=O)Nc3ccccc3)cc2CC1=O | 0 | 0 | 0 | 0 | 0 | 0 | - | -
CC(C)(Nc1ccccc1)C(=O)c1ccccc1 | 0 | - | -20.2 | 0 | 0 | 0 | 0 | ?
CCC(=O)N(C)C[C@H]1Oc2cc(C3=CCCC3)ccc2S(=O)(=O)N([C@@H](C)CO)C[C@H]1C | 0 | 0 | 0 | 0 | 0 | 0 | - | -
O=C(Nc1ccc(S(=O)(=O)N2CCCCC2c2cccnc2)cc1)c1ccccc1F (stereo not drawn) | 0 | 0 | 0 | 0 | 0 | 0 | - | -
COc1ccc(S(=O)(=O)n2cccc2)cc1 | 0 | 0 | -23 | - | 0 | 0 | ? | ?
CS(=O)(=O)c1ccc(Cl)c(NC(=O)CSc2nncn2-c2ccccc2)c1 | 0 | 0 | -22.1 | 0 | 0 | 0 | 0 | 0
COc1ccc(NC(=O)c2cccc(Oc3ccc([N+](=O)[O-])cc3Cl)c2)cc1 | 0 | - | -24.0 | - | 0 | 0 | 0 | 0
CC(C)(C)c1ccc2c(c1)C(c1ccc3c(c1)OCO3)CC(=O)O2 (stereo not drawn) | 0 | 0 | -24.9 | 0 | - | 0 | 0 | -
Cc1nn(Cc2cccc(F)c2)c(C)c1NC(=O)c1c(Cl)cnn1C | 0 | - | -18.1 | 0 | 0 | 0 | 0 | 0
CC(=O)Nc1cccc(NC(=O)c2c(-c3c(Cl)cccc3Cl)noc2C)c1 | 0 | 0 | -17.1 | 0 | 0 | 0 | 0 | 0
O=C(Nc1ccc(Nc2ccccc2)cc1)c1c(Cl)cccc1Cl | 0 | - | -34.5 | 0 | 0 | 0 | 0 | -
Cc1ccsc1C(=O)N1CCCC(C(=O)c2cc(F)ccc2F)C1 (stereo not drawn) | 0 | 0 | -16.4 | 0 | 0 | 0 | - | ?
CCCNC(=O)C[C@H]1CC[C@H]2[C@@H](COC[C@@H](O)CN2Cc2cccc(F)c2)O1 | 0 | 0 | 0 | 0 | 0 | 0 | - | -
CC(=O)Nc1nonc1NC(C)=O | - | 0 | - | 0 | - | - | - | -
CCc1noc(C)c1C(=O)Nc1ccc(C)c(S(=O)(=O)N2CCCCCC2)c1 | 0 | 0 | 0 | 0 | 0 | 0 | - | -
NC(=O)c1cc(C(=O)Cc2ccccc2)c[nH]1 | 0 | - | 0 | 0 | 0 | 0 | - | -
C[C@H](CO)N1C[C@H](C)[C@@H](CN(C)S(C)(=O)=O)Oc2ccc(NC(=O)Cc3ccccc3)cc2CC1=O | 0 | 0 | 0 | 0 | 0 | 0 | - | -
CC(C)NC(=O)N(C)C[C@@H]1Oc2ccc(NC(=O)Nc3ccc4c(c3)OCO4)cc2CC(=O)N([C@@H](C)CO)C[C@@H]1C | 0 | 0 | 0 | 0 | 0 | 0 | - | -
